Tested on: MS2 coat protein
Test: apparent Kd, MS2 coat protein; higher = weaker binding; RNA-MaP array; FMN 200 µM where present
Procedure, shortened: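 The apparent Kd is the median of filtered binding-curve fits, one per cluster, to green signal normalised to red-channel RNA signal and control-cluster median Fmax. The clusters were on Illumina sequencing chips, and stalled E. coli RNA polymerase had transcribed the designs on them. Titration used SNAP-549-labelled MS2 coat protein from 0.7 or 1.5 nM, doubling to 3 µM, without and then with constant ligand, in 100 mM Tris-HCl pH 7.5, 80 mM KCl, 4 mM MgCl2, BSA, DTT, yeast tRNA and Tween-20.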

[1] = designed as: OFF switch for flavin mononucleotide, no ligand
[2] = ligand present: flavin mononucleotide, designed as: OFF switch for flavin mononucleotide
[3] = designed as: ON switch for flavin mononucleotide, no ligand
[4] = ligand present: flavin mononucleotide, designed as: ON switch for flavin mononucleotide

Row | Sequence | apparent Kd [1] [nM] | apparent Kd [2] [nM] | apparent Kd [3] [nM] | apparent Kd [4] [nM]
1 | UCGUGAAGGAUAGGAUAUGGACAUGAGGAUCACCCAUGUACAUGGGAAUGAAUACUGAAUUUGUACUAGAAGGGUUACAUAAAU | 44.4 | 39.5 |  | 
2 | UCGUGGUUAGGAUAUACAUGAGGAUCACCCAUGUGUGGCAGGGAGCGCCGACGGGCUUGUAGAAGGGAUGCGCA | 40.4 | 39.6 |  | 
3 | UCGUUUGUACUAGGAUAUACCGACGAAAGAUCAGUAGAAGGAGUAACAGACAUGAGGAUCACCCAUGUAUGGGUCCUUAAACAA | 35.8 | 217 |  | 
4 | UCUACAUAGAUUCAUCAAUACAGUAAGGAUAUGAGAUACAUGAGGAUCACCCAUGUGCAUGUGAAUUAGAAGGUACAAUUAACU | 15.7 | 12.8 |  | 
5 | UCUGCCGCCGUGAGGAUAUGCCCAAAUAAAAGCGGGCAGAAGGCACAUGAGGAUCACCCAUGUCCCGCGGUUUU | 15.8 | 38.4 |  | 
6 | UCUGCCGCCGUGAGGAUAUGCCCGCAAAAACGCGGGCAGAAGGCACAUGAGGAUCACCCAUGUCCCGCGGUUUU | 13.9 | 33.6 |  | 
7 | UCUGUUCAAGGAUAUGCGUAAUGUGUUACGGCACAAGGUCUACAUGAGGAUCACCCAUGUAGAAGGUGAUCAGA | 20.8 | 22.4 |  | 
8 | UCUUAGUCAGGAUAUACAUGAGGAUCACCCAUGUAAAAUUUUAAUUUAAUUUUAAGGUGUAGAAGGGACCAUUU | 30.6 | 26.2 |  | 
9 | UCUUAUUGCAAGGAUAUGCAAAUUAUUUUUUAAGCAGAAGGUGCAACAUGAGGAUCACCCAUGUUUCCGGGCAA | 15.3 | 42.9 |  | 
10 | UGAAAUCAUGUAGGAUAUGCAUGGCGAAGCUACGCAGAAGGACAUGAGGAUCACCCAUGUUAUAGCUACCCAGCUCGGUGGCAA | 39.6 | 117 |  | 
11 | UGAACAAUGUAGAAGGCCCACAUUUAUAUGUAGGGAGGAUAUACAUGAGGAUCACCCAUGUAAAGAGCAAGAGGAUUUGACAGA | 9.49 | 17.6 |  | 
12 | UGACAUAUAUAGAAGGGUAGUAGGGUAUUACAUGAGGAUCACCCAUGUAUUAUAGGAUAUGUAUAAAGUUAUUAUUCAAGUAAA | 15.8 | 13 |  | 
13 | UGACCCUGGAAGAGUGUUUAGACAUGAGGAUCACCCAUGUCUGAGGAUAUGCGGCAUCAAUAACAGCAGAAGGCAGACUUGGGU | 239 | 32.7 |  | 
14 | UGACCCUGGAUGAGUGUUUAGACAUGAGGAUCACCCAUGUCUGAGGAUAUGCGGCAUCAAUAACAGCAGAAGGCAGACUUGGGU | 133 | 41.2 |  | 
15 | UGACGGAGCAGAGGAUAUACAUGAGGAUCACCCAUGUAAGAUCUCCAGGAAACUGGAGAUCAAAUGUAGAAGGCUGCUCCGUCA | 18.1 | 56 |  | 
16 | UGACGGAGCUGAGGAUAUAUACAUGAGGAUCACCCAUGUAAGCUCCAGGAAACUGGAGCAAAUGUAUAGAAGGCAGCUCCGUCA | 30.3 | 48 |  | 
17 | UGACUCGGAGGAUAUACAUGAGGAUCACCCAUGUUUACUUGCCGCCGAGUAACCUGGUGUAGAAGGUCGAGUGU | 17.2 | 13.7 |  | 
18 | UGAGCCUCGUGAGGAUAUACAUGAGGAUCACCCAUGUAAUAAAUCCAACGGAGGAAACUCCGAAUGUAGAAGGCACGAGGCUCA | 18.1 | 64.3 |  | 
19 | UGAGGACAUGAGGAUCACCCAUGUAGGCCACAAUCAGGAUAUGCAUUAAGGUACCUAAGAGUAGAAGGGAUUCGAG |  |  | 82.1 | 75.6
20 | UGAGUGCGUGUUAGGAUAUGGUUUGGUAUUUCGGGCUAGAAGGGACAUGAGGAUCACCCAUGUAAUUGAUAGGU | 47 | 53 |  | 
21 | UGAUAACAUGUAGGAUAUGCAGCAUUGACCACUGCAGAAGGACAUGAGGAUCACCCAUGUACCCAUACUAUGGGAUCACGCAAU | 45.9 | 195 |  | 
22 | UGAUAGGACAGAGGAUAUGCCGAUAGGAUCUACUAUCGAAGAAUCCUCACAUGAGGAUCACCCAUGUAGAAGGCUGUUCUAUCU | 8.18 | 33 |  | 
23 | UGAUCGAAAGAUCAUAGAUUCUGCUAGGAUAUGCAGGAGUUGCGCUUUACAUGAGGAUCACCCAUGUAGAAGGAGUAGAGUCUA | 6.77 | 8.88 |  | 
24 | UGAUCUAUGUAGAAGGCCCAUAUCUAUAUUUAGGGAGGAUAUACAUGAGGAUCACCCAUGUAUAGAGCUAGUGGACUGGUCAGC | 48 | 69.4 |  | 
25 | UGAUCUUACAUGAGGAUCACCCAUGUAGGCCUGUAACUAACCAGAAGGCACGUAGAGUAAAACAGUGAGGAUAUGGAUGACGUA |  |  | 22.4 | 9.35
26 | UGAUUGCCUGUAAGGAUAUCUACGGCCGUUCGCUGGGAGAAGGUACAUGAGGAUCACCCAUGUACAGUCAUGGG | 42.9 | 93.5 |  | 
27 | UGAUUUCAUGUAGGAUAUGCUUGGCGUAGCUACGCAGAAGGACAUGAGGAUCACCCAUGUUUUAGCGUCUGAGUAUAGAUUCUU | 35.3 | 89.7 |  | 
28 | UGCAGGUGAGGAUAUGCGGGCGAUUAAACAUAUAAAUGCAAGCAGAAGGCACAUGAGGAUCACCCAUGUAGUCC | 26 | 36.1 |  | 

Row | Sequence | apparent Kd [1] [nM] | apparent Kd [2] [nM] | apparent Kd [3] [nM] | apparent Kd [4] [nM]
29 | UGCAUGGUAGGAUAUACGGAGCAUUAGGGUUUGUUAUGUGGACAUGAGGAUCACCCAUGUAGAAGGGCCGUGCU | 37.3 | 57.1 |  | 
30 | UGCAUGUAAGGAUAUGCAACCUGCGCUCAUUAGCAGGUCAAGCAGAAGGUACAUGAGGAUCACCCAUGUGUCCG | 31.2 | 156 |  | 
31 | UGCCCUCUUAAGGAUAUAUUGGACGAGCGACCAAUAGAAGGUGGGACAUGAGGAUCACCCAUGUGCAGACAUCC | 23.2 | 22.7 |  | 
32 | UGCCGUGUACAGAAGGGCGACAUGAGGAUCACCCAUGUCUCCUUGUUGGUCGUAGGAUAUGUACCGUGGCUCUCACCUGUGGGA | 5.57 | 6.95 |  | 
33 | UGCCUGAGUCGAGGAUAUUAUGGAUCCUCUAAUACAUGAGGAUCACCCAUGUAAUUAAUUAUACAUGAGAAGGUGACUCAGGCU |  |  | 529 | 488
34 | UGCGUUAAGCCCUUAAGUCGUCAACAUGAGGAUCACCCAUGUAGAAGGCAGCGGACGCGGCCGGCUGAGGAUAUACAUGUAGGU | 13.3 | 16.8 |  | 
35 | UGCUAGAACCUAGGAUAUCCUAGGUUGGUGGUGCUUGGUGACCGGACAUGAGGAUCACCCAUGUAGGAGAAGGAGGUUGCUAAG | 37.8 | 41.2 |  | 
36 | UGCUAGUCAGGAUAUACGUACAUGUCAUUAGACGUGAAGGGACAUGAGGAUCACCCAUGUAGAAGGGACUAGCU | 42.4 | 149 |  | 
37 | UGCUGUGGCAGAGGAUAUACUCUAAUAAUCCAUUGCAAAUAGCGAUGGACAUGAGGAUCACCCAUGUAGAAGGCUGUCACAGCA | 63.7 | 137 |  | 
38 | UGCUGUGUCAGAGGAUAUCUACUAAUAAUCCAUUGCAAAUAGCGAUGGACAUGAGGAUCACCCAUGUAGAAGGCUGUCACAGCA | 110 | 120 |  | 
39 | UGGACCGAGCUGUCGGUUGACUCUAAGGAUAUGACAUGAGGAUCACCCAUGUGGGAUCUAAAUUGUCAGAAGGUGGGUUCUGGG | 95 | 51 |  | 
40 | UGGACUGGGCAGAAGGGACAUGAGGAUCACCCAUGUCUUGGGCUACUUCAGUCAGGAUAUGCCCAAUAAAUAUCCGUGCAUCAA | 13.3 | 67.1 |  | 
41 | UGGACUGGGCAGAAGGGACAUGAGGAUCACCCAUGUCUUGGGCUACUUCAGUCAGGAUAUGCCCAUUGAAUAUCCGAGCAUCAA | 13.7 | 77.4 |  | 
42 | UGGGCCUCGUGAGGAUAUACAUGAGGAUCACCCAUGUAAUAAAGUGAACGGAGGAAACUCCGAAUGUAGAAGGCACGAGGCUCA | 19.5 | 147 |  | 
43 | UGGGUAAAUGUAGGAUAUCCAUAUUAAUAAUAUGGAGAAGGACAUGAGGAUCACCCAUGUACAGGGAAUUACCCAUUUCCUCUC | 80.1 | 287 |  | 
44 | UGGUACAUGAGGAUCACCCAUGUAAGAGCCCUCAUGCGAUGUAGAAGGAUAAUGCGAGUAGUGCUAUAGGAUAUACAUGAGUUU | 225 | 207 |  | 
45 | UGGUACAUGGGAGGAUAUCCUCAAGAACAUGAGGAUCACCCAUGUAAUUAUAAGCCGAAAGGCAUGGAGAAGGCCCAUGUACCU |  |  | 66.4 | 16
46 | UGGUACAUGGGAGGAUAUCCUCAUGAGACAUGAGGAUCACCCAUGUAUUAUAAGCCGAAAGGCAAGGAGAAGGCCCAUGUACCU |  |  | 90.2 | 19.5
47 | UGGUACAUGGGAGGAUAUGGGUUGAUAACAUGAGGAUCACCCAUGUUAAAAUGCCGAAAGGCAAACUAGAAGGCCCAUGUACCU |  |  | 443 | 32.2
48 | UGGUACUAGGGAGGAUAUGGGAAGAUACAUGAGGAUCACCCAUGUUUAAGAAGGCCGAGAGGCAACUAGAAGGCCCUAGUACCU |  |  | 396 | 16
49 | UGGUACUAGGGAGGAUAUGGGAAGAUACAUGAGGAUCACCCAUGUUUAAGAAUGCCGAGAGCCAACUAGAAGGCCCUAGUACCU |  |  | 120 | 16.7
50 | UGGUACUAGGGAGGAUAUGGGAAGAUACAUGAGGAUCACCCAUGUUUAAGAAUGCCGAGAGGCAAAUAGAAGGCCCUAGUACCU |  |  | 658 | 85.4
51 | UGGUACUAGGGAGGAUAUGGGAAGAUACAUGAGGAUCACCCAUGUUUAAGAAUGCCGAGAGGCAACUAGAAGGACCUAGUACCU |  |  | 896 | 63.6
52 | UGGUACUAGGGAGGAUAUGGGAAGAUACAUGAGGAUCACCCAUGUUUAAGAAUGCCGAGAGGCAACUAGAAGGCCCUAGUAACU |  |  | 461 | 20.2
53 | UGGUACUAGGGAGGAUAUGGGAAGAUACAUGAGGAUCACCCAUGUUUAAGAAUGCCGAGCGGCAACUAGAAGGCCCUAGUACCU |  |  | 479 | 20.8
54 | UGGUACUAGGGAGGAUAUGGGAAGAUACAUGAGGAUCACCCAUGUUUACGAAUGCCGAGAGGCAACUAGAAGGCCCUAGUACCU |  |  | 315 | 19.5
55 | UGGUCAUGAUCAGGAUAUUAACAUGGGCUACAUUGAGAAGGGAUAGUGAGAUACGAACUGAACGACAUGAGGAUCACCCAUGUA |  |  | 59.7 | 44

— the EternaBench riboswitch data
